SR-BI uptake up: enhances SR-BI lipid uptake from DiI-HDL; CHO ldlA[mSR-BI] cells, DiI-HDL uptake fluorescence, 3 h; 100 = double the neutral-control signal; activation, % at 12.5 µM; 0.096% of 320,000 active;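 active = mean replicate activation of at least 60% and every replicate at or above 60%; inconclusive = mean or all-replicate condition met, but not both; inactive = mean below 60% and not all replicates reaching 60%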
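material = CHO ldlA[mSR-BI] cells | medium = Ham's F12 with 0.5% BSA, HEPES 25 mM, pH 7.4 | reagent = fluorescent DiI-HDL, 10 µg/mL final | compound dosing = single-point compound dose | incubation = 3 h, 37 °C | measured by = bottom-read fluorescence, 550/595 nm | measure = HDL uptake via cellular fluorescence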
SR-BI DiI inh: blocks mouse SR-BI lipid uptake from DiI-HDL | ldlA[mSR-BI] CHO cells, DiI-HDL uptake fluorescence, 3 h | Q61009 | AID 488896 | inhibition, % at 12.5 µM | 0.96% of 320,000 active;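 active = mean replicate inhibition of at least 70% and a set share of replicates each scoring 70 or more; inconclusive = meets just one of the two criteria; inactive = fails both criteria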
Target sequence (Q61009 whole entry, looked up): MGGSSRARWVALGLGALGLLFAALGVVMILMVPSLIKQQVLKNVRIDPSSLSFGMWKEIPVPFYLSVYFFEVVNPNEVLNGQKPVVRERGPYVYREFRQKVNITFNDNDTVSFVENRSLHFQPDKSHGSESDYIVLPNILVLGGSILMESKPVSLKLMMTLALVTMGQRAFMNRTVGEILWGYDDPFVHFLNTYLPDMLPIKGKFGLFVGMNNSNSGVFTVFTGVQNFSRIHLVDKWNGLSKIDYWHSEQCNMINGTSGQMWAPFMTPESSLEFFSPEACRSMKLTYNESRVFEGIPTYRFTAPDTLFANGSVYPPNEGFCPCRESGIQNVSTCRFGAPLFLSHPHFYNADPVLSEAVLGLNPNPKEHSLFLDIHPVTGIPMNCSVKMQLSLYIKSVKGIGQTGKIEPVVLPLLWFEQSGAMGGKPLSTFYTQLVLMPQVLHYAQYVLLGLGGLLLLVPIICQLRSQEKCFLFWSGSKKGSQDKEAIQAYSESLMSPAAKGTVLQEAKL
Rtt109 HAT inh: C. albicans Rtt109 histone acetyltransferase inhibition; Q5AAJ8; purified Rtt109/Vps75, ThioGlo CoA-SH fluorescence, 4 h; inhibition, % at 34.9 µM; 0.16% of 330,000 active;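 active = inhibition of at least 50% in every replicate; inconclusive = best replicate reaches 50% inhibition but some replicates fall short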
HIV Env fusion: inhibitors of HIV Env-mediated cell fusion; AID 651610; inhibition, % at 12.3 µM; 1.1% of 360,000 active; HeLa-JRFL Env/CEM21 cell fusion, luciferase;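 active = mean replicate inhibition score of at least 50 and every replicate individually at or above 50; inconclusive = only one of the two criteria met; inactive = mean below 50 and not all replicates reaching 50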
Glyco luc inh: N-linked glycosylation inhibition | D54 ERlucT glycosylation luciferase reporter, 24 h; percent of 100 nM tunicamycin response | reporter increase, % at 12.5 µM | 0.23% of 360,000 active | AID 588692;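 active = mean luciferase reporter signal, scaled so untreated is 0 and the glycosylation-blocking control 100, at or above a set limit in every replicate; inconclusive = mean reaches the limit but not every replicate does; inactive = mean below the limit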;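 note: luciferase carries N-glycosylation sites so blocking glycosylation raises the light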
PglD DTNB: inhibitors of Campylobacter jejuni PglD acetyltransferase. purified PglD enzyme, DTNB colorimetric CoA detection. inhibition, % at 12.5 µM. 0.098% of 360,000 active; in the data active = inhibition above about 16%, passing the limit was not always enough; inconclusive = no clear call, values can overlap the other calls
Hits are given with their value; - = inactive; ? = inconclusive; . = no result given; [ ] = another dose, or the depositor's remark. A selection: hits, their analogues and other compounds. The true share with any hit is near 1.9%.

SMILES	SR-BI uptake up	SR-BI DiI inh	Rtt109 HAT inh	HIV Env fusion	Glyco luc inh	PglD DTNB
COc1ccc2nc(Cl)cc(Cl)c2c1	-	-	-	-	-	-
O=C(Nc1cc2c3c(c1)CC(=O)N3CCC2)c1ccc(Cl)cc1	-	79	-	85	-	-
C[C@H](CO)N1C[C@H](C)[C@H](CN(C)Cc2ccccc2)Oc2c(NC(=O)Nc3ccc4c(c3)OCO4)cccc2C1=O	.	.	.	65[16.7 µM]	.	-
O=C(Nc1ccc2c(c1)OCO2)N[C@H]1CC[C@H](CC(=O)N2CCN(c3ccccc3)CC2)O[C@H]1CO	.	.	.	-	.	-
CC1=NN(C(=O)c2ccc(C)cc2)C(O)(C(F)(F)OC(F)(F)F)C1 (centres undefined)	-	89.0	-	-	-	-
CC1(C)C2CCC1(C)C(OC(=O)c1ccccc1C(=O)O)C2 (centres undefined)	-	-	-	-	-	-
COc1cc(C(=O)Nc2cccc(-n3cnnn3)c2)cc(OC)c1OC	-	77	-	-	-	-
CC(=O)c1cccc(NC(=O)/C=C/c2ccc(S(=O)(=O)N3CCOCC3)cc2)c1	-	72	-	-	-	-
COc1ccc(-c2cc(C(=O)NCc3ccco3)c3ccccc3n2)cc1OC	-	-	-	-	-	-
C[C@@H]1CCCCO[C@H](CN(C)Cc2ccc(C(F)(F)F)cc2)[C@H](C)CN([C@H](C)CO)C(=O)c2cc(NS(=O)(=O)c3cccs3)ccc2O1	.	.	.	60[16.7 µM]	.	-
COc1ccc(NC(=O)N(C)C[C@H]2Oc3c(NS(=O)(=O)c4ccc(F)cc4)cccc3C(=O)N([C@@H](C)CO)C[C@H]2C)cc1	.	.	.	-	.	-
CCOc1ccc(CCN2C(=S)N([C@@H](Cc3ccc(O)cc3)CN3CCC[C@@H]3CN3C(=S)NC[C@@H]3CC(C)C)C[C@@H]2Cc2ccc(O)cc2)cc1	.	.	.	67	-	-
C[C@@H]1CN([C@@H](C)CO)C(=O)Cc2cc(NS(=O)(=O)c3cn(C)cn3)ccc2O[C@H]1CN(C)Cc1ccc(C(F)(F)F)cc1	.	.	.	-	.	-
COc1cc(-c2nc(-c3ccccc3)c(-c3ccc(F)cc3)[nH]2)cc2c1OCO2	-	85	-	-	-	-
COc1ccccc1NC(=O)N(C)C[C@@H]1Oc2ncc(C#CCN(C)C)cc2C(=O)N([C@H](C)CO)C[C@@H]1C	.	.	.	-	.	-
COc1ccc(Cn2nnnc2C(c2cc3cc(C)cc(C)c3[nH]c2=O)N2CCOCC2)cc1 (centres undefined)	-	-	-	131	-	-
COc1ccccc1/C=C/C(=O)Nc1cccc(S(=O)(=O)N2CCOCC2)c1	-	84.9	-	.	-	-
C[C@H]1CN([C@@H](C)CO)C(=O)CCCn2cc(nn2)CO[C@H]1CN(C)C(=O)NC1CCCC1	.	.	.	-	.	-
COCC(=O)Nc1ccc2c(c1)C(=O)N(C)C[C@@H](OC)[C@@H](C)CN(C(=O)c1ccccc1F)[C@@H](C)CO2	.	.	.	-	.	-
COc1ccc(C2=Nc3ccccc3N(C(=O)Cc3cc(OC)cc(OC)c3)C2C(=O)NC(C)C)cc1 (centres undefined)	.	.	.	-	.	.
CCNC(=O)C(=O)N/N=C/c1cc([N+](=O)[O-])ccc1O	-	-	-	-	-	.
O=C(C[C@@H]1CC[C@H]2[C@@H](COC[C@@H](O)CN2S(=O)(=O)c2ccc(Cl)cc2)O1)N[C@@H]1CCN(Cc2ccccc2)C1	.	.	.	.	.	-
O=C(Nc1cccc2ccccc12)c1ccc([N+](=O)[O-])o1	-	-	-	-	27	-
COc1ccc(NC(=O)C(Sc2nnc3ccccn23)c2ccccc2)cc1Cl (centres undefined)	82	-	-	-	-	.
CC(C)(C)N1C(=O)[C@H]2[C@@H](c3ccc(Br)cc3)N3C(=O)N(c4cccc(Cl)c4)C(=O)[C@@]3(Cc3ccccc3)[C@H]2C1=O	-	-	-	-	-	-
COc1cccc(CNC(=O)C[C@@H]2C=C[C@H](NC(=O)C3CCOCC3)[C@@H](CO)O2)c1	.	.	.	-	.	-
COc1cc(C(=O)OCCCN2CCCN(CCCOC(=O)c3cc(OC)c(OC)c(OC)c3)CC2)cc(OC)c1OC	-	80.9	-	-	-	-

Screening results: PubChem BioAssay, Broad Institute
